According to ChEMBL document CHEMBL1144285, “Pyrrolidinohydroquinazolines--a novel class of CCR3 modulators” (Bioorg Med Chem Lett, 2005):

The compounds below were run against T1, C-C chemokine receptor type 3 (Homo sapiens, UniProt P51677) (assay: Binding affinity measured for human C-C chemokine receptor type 3 expressed on human K562 cell membrane).
T1 sequence (P51677 whole entry): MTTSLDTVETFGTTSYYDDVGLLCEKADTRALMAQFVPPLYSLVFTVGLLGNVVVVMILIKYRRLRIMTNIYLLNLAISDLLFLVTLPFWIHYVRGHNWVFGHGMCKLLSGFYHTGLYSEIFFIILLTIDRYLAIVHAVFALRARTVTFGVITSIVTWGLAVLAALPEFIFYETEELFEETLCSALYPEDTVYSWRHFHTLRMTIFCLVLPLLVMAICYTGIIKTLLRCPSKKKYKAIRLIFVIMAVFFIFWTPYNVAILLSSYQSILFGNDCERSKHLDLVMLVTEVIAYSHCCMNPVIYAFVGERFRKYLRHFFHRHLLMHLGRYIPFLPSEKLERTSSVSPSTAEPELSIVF
Type: cell membranes
Outline: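 Membranes from K562 cells transfected with human CCR3 (disrupted by nitrogen decompression, spun 40,000g, 4 °C, 1 h), 0.5–5 µg protein/well. SPA with WGA-coated PVT beads and 125I-rh eotaxin-1. Compounds added as DMSO dilutions, incubated 2 h. Buffer: 25 mM HEPES, 25 mM MgCl2, 1 mM CaCl2, 0.1% BSA. Unlabelled rh eotaxin defined nonspecific binding. Ki obtained by iterative mass-action fitting.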

Row | Ki [nM] | Structure (SMILES)
1 | 140 | CCC1C/C(=C\c2ccccc2Cl)C2=Nc3ccccc3CN21 (stereo unspecified)
2 | 1400 | CN(C)c1ccc(/C=C2\CCN3Cc4ccccc4N=C23)c(Cl)c1
3 | 1600 | FC(F)(F)c1ccccc1/C=C1\CCN2Cc3ccccc3N=C12
4 | 90 | Brc1ccccc1/C=C1\CCN2Cc3ccccc3N=C12
5 | 310 | C/N=c1/c2ccccc2nc2n1CC/C2=C\c1ccccc1Br
6 | 1700 | Clc1ccc(/C=C2\CCN3Cc4ccccc4N=C23)c(Cl)c1
7 | 260 | Cc1sc2nc3n(c(=N)c2c1C)CC/C3=C\c1ccccc1Br
8 | 7900 | Fc1ccc(C2C/C(=C\c3ccccc3Br)C3=Nc4ccccc4CN32)cc1 (stereo unspecified)
9 | 1400 | Fc1ccccc1/C=C1\CCN2Cc3ccccc3N=C12
10 | 2900 | C(=C1/CCN2Cc3ccccc3N=C12)/c1ccccc1-c1ccccc1
11 | 1200 | CC(C)(C)c1csc2nc3n(c(=N)c12)CC/C3=C\c1ccccc1Br
12 | 28 | N=c1c2ccsc2nc2n1CC/C2=C\c1ccccc1Br
13 | 290 | N=c1c2c(C3CC3)csc2nc2n1CC/C2=C\c1ccccc1Br
14 | 270 | Cc1oc2nc3n(c(=N)c2c1C)CC/C3=C\c1ccccc1Br
15 | 820 | N=c1c2cccnc2nc2n1CC/C2=C\c1ccccc1Br
16 | 1400 | CCc1ccccc1/C=C1\CCN2Cc3ccccc3N=C12

Row | Ki [nM] | Structure (SMILES)
17 | 830 | N=c1c2nc[nH]c2nc2n1CC/C2=C\c1ccccc1Br
18 | 930 | Fc1ccc(/C=C2\CCN3Cc4ccccc4N=C23)c(Cl)c1
19 | 250 | CCCCC1C/C(=C\c2ccccc2Br)C2=Nc3ccccc3CN21 (stereo unspecified)
20 | 360 | CCc1ccccc1/C=C1\CCn2c1nc1ccccc1c2=N
21 | 350 | N=c1c2c3c(sc2nc2n1CC/C2=C\c1ccccc1Br)CCCC3
22 | 35 | N=c1c2ccccc2nc2n1CC/C2=C\c1ccccc1Cl
23 | 4500 | CCOc1ccccc1/C=C1\CCN2Cc3ccccc3N=C12
24 | 3200 | FC(F)(F)Oc1ccccc1/C=C1\CCN2Cc3ccccc3N=C12
25 | 6100 | N#C/N=c1/c2ccccc2nc2n1CC/C2=C\c1ccccc1Br
26 | 28 | N=c1c2ccccc2nc2n1CC/C2=C\c1ccccc1Br
27 | 3900 | COc1ccc(/C=C2\CCn3c2nc2ccccc2c3=N)cc1
28 | 76 | N=c1c2ccccc2nc2n1CC/C2=C\c1ccccc1I
29 | 1800 | Clc1cccc(Cl)c1/C=C1\CCN2Cc3ccccc3N=C12
30 | 720 | Clc1ccc(/C=C2\CCN3Cc4ccccc4N=C23)cc1Cl
31 | 110 | Clc1ccccc1/C=C1\CCN2Cc3ccccc3N=C12
